High-throughput results from PubChem BioAssay.
NR2E3 ag-1: agonists of human NR2E3 nuclear receptor. actives 0.35% (n = 360,000). inhibition of corepressor binding, % at 3.98 µM. CHO-S Gal4-NCOR/VP16-NR2E3 two-hybrid, luciferase;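 active = inhibition above the mean of all tested compounds plus 3 SD, cut at about 70% in these data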;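 note: 0% = DMSO with NR2E3 transfected cells and 100% = cells lacking NR2E3 construct; higher means lower luciferase signal from less NR2E3 corepressor binding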
DAX1 inh-1: DAX1 (NR0B1) inhibition, primary screen. HEK293T StAR-luciferase reporter, SF-1/DAX-1 repression relief. inhibition, % at 6.8 µM. actives 1.1% (n = 370,000). AID 652010;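 active = inhibition above the mean over all tested compounds plus 3 SD, cut at about 3.6% in these data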;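 note: 0% = DAX-1 cells with DMSO and 100% = cells lacking DAX-1 with DMSO; higher inhibition means more luminescence from relief of DAX-1 repression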
SMARCA2 act: SMARCA2 function activation, primary screen | MG213 cells, MMTV-luciferase reporter, dexamethasone, overnight | actives 1% (n = 370,000) | activation, % at 9.1 µM | AID 652017; in the data active = activation above about 7.8%;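 note: 0% = vehicle wells and 100% = reference activator wells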
JMJD2C inh: human JMJD2C demethylase inhibition | GST-JMJD2C(1-420) H3K9me3 demethylation, DELFIA europium | actives 0.069% (n = 330,000) | AID 2099 | Q9H3R0 | inhibition, % at 2.35 µM;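 active = more than half of a compound's replicate wells show inhibition beyond 50%, single wells judged on their own value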;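 note: signal counts dimethyl H3K9 product captured on neutravidin plate; 0% = median of DMSO wells and 100% = 0.3 times that DMSO median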
Target sequence (Q9H3R0 1-420 limits assumed): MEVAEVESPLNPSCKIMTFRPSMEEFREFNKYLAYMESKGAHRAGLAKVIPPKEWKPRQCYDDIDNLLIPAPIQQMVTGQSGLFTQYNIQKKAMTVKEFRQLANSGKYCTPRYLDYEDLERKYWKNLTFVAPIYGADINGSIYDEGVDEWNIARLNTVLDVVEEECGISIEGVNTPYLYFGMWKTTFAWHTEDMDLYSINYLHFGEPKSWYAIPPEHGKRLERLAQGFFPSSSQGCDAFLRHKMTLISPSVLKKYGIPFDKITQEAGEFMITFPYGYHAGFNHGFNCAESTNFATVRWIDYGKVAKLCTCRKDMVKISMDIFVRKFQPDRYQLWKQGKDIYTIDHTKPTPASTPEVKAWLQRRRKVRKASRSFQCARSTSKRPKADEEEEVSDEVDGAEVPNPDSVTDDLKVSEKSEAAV
NR2E3 ag-2: NR2E3 (human) agonism | Q9Y5X4 | GST-NR2E3/biotin-RetCOR TR-FRET, 1536-well | inhibition of corepressor binding, % at 4.78 µM | actives 0.12% (n = 320,000) | AID 2300;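 active = percent inhibition above the cutoff of mean plus 3 SD of all tested compounds, set per screening campaign, cut at about 20% in these data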;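 note: 0% = DMSO wells and 100% = biotin wells as full block of FRET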
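Material – GST-tagged NR2E3 plus biotinylated RetCOR corepressor · Quantity – NR2E3 fusion 1.35 nM · Times – 5 h incubation at 4 °C · Medium – pH 7.5 Tris-based buffer · Technique – TR-FRET, Eu(K)-anti-GST donor, streptavidin-D2 acceptor, ex 340, em 617/671 nm · Benchmarks – high control biotin, low control 0.6% DMSO · Format – 1536-well plates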
DAX1 inh-2: inhibits human nuclear receptor DAX1; P51843; HEK293 Gal4-DAX1 luciferase reporter, luminescence; inhibition, % at 6.75 µM; actives 0.99% (n = 340,000); AID 504766;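 active = inhibition above the mean over all tested compounds plus 3 SD, cut at about 4.2% in these data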;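 note: 0% = DAX1-transfected cells with DMSO and 100% = empty-vector control cells with DMSO; inhibition shows as a rise in luminescence from relieved DAX1 repression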
Target sequence (P51843 207-470 limits assumed): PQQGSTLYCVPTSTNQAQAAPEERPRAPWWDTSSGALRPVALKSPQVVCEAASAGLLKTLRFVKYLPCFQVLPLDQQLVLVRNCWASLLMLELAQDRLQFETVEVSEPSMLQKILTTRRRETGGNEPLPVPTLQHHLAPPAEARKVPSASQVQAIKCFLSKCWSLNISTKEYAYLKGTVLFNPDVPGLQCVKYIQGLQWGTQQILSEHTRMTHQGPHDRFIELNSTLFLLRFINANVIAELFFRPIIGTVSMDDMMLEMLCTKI
NR2E3 ag confirm: NR2E3 (human) agonism, confirmation; activation (reported as inhibition), % at 3.98 µM; shares compounds with NR2E3 ag-2; actives 39% (n = 360); cell-free NR2E3 corepressor release, TR-FRET, 5 h; in the data active = activation above about 20%
PPARg-NCOR2 ctr: releases PPARgamma from NCOR2 in NR2E3 counter-screen; TR-FRET PPARg-NCOR2 coregulator interaction, biochemical; AID 504787; actives 45% (n = 360); shares compounds with NR2E3 ag-2; inhibition, % at 3.98 µM; in the data active = inhibition above about 20%;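 note: 0% = DMSO vehicle and 100% = wells without protein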
Starred values were filed as active, the others as inactive; i = inactive; . = no result given. Hits are enriched below; roughly 3.2% of the tested compounds scored in any of these assays.

SMILES	NR2E3 ag-1	DAX1 inh-1	SMARCA2 act	JMJD2C inh	NR2E3 ag-2	DAX1 inh-2	NR2E3 ag confirm	PPARg-NCOR2 ctr
Cc1cccc(-c2nnc(-c3ccccc3)o2)c1	-121.3	1.5	4.7	-6.8	1.9	1.8	.	.
COc1cccc2cc(C(=O)C3=C(O)C(=O)N(CCN4CCOCC4)C3c3cccs3)oc12 (stereo not given)	5.0	-0.1	-2.2	8.8	23.8*	0.7	21.2*	18.2
Cc1sc2ncnc(NCC(c3ccccc3)N(C)C)c2c1C (stereo not given)	1.4	0.0	0.3	4.9	4.1	-0.2	.	.
O=C(O)c1ccc2c(c1)[C@@H]1C=CC[C@@H]1[C@H](c1ccccn1)N2	-35.3	0.8	-4.8	-17.6	47.5*	0.5	12.4	9.5
Cc1ccc2nc(-c3ccc(NC(=O)CCS(=O)(=O)c4ccccc4)cc3)sc2c1	-135.1	0.9	0.7	0.5	2.1	-4.6	.	.
CN1CCN(CC(=O)N/N=C\c2c[nH]c3ccccc23)CC1	.	-0.6	-0.5	11.0	29.7*	.	-5.4	-5.2
CC(C)(C)c1ccc(-c2nnc(SCC(=O)Nc3ccc(S(=O)(=O)Nc4nccs4)cc3)n2Cc2ccco2)cc1	.	-0.7	-4.4	.	.	.	.	.
O=C(/C=C/c1ccco1)N1CCN(S(=O)(=O)c2cccs2)CC1	-7.4	-0.7	-1.8	0.4	-0.2	6.6*	.	.
O=C(NN1C(=O)/C(=C/C=C/c2ccco2)SC1=S)c1ccncc1	-16.4	-0.1	3.1	-13.7	24.6*	.	0.9	7.6
COCCCN1C(=O)C(O)=C(C(=O)c2ccco2)C1c1ccccc1 (stereo not given)	0.6	0.3	-0.8	2.9	21.6*	0.1	19.5	17.0
COc1ccc(OC)c(S(=O)(=O)N2CCCC(C(=O)N3CCN(Cc4ccccc4)CC3)C2)c1 (stereo not given)	.	-1.9	-6.8	.	.	.	.	.
O=C(C1=C(O)C(=O)N(CCc2ccccc2)C1c1ccncc1)c1cc2ccccc2o1 (stereo not given)	-8.8	0.2	2.0	8.6	34.5*	0.5	30.6*	31.3*
O=C(Nc1nc(-c2ccccc2)cs1)Nc1ccc(F)cc1F	-19.2	-2.4	-1.0	10.3	-3.7	4.7*	.	.
CC1C=CC=CCCC=CC=CC=CC=CC(OC2O[C@H](C)[C@@H](O)[C@H](N)[C@@H]2O)CC(O)C(C(=O)O)C(O)CC(=O)CC(O)C(O)CCC(O)CC(O)CC(O)CC(=O)OC(C)C(C)C1O (stereo not given in full)	.	-0.6	-2.4	.	.	.	.	.
Cc1cc(SCC(=O)NC2CCCC2)nc2ccccc12	-10.2	0.3	5.1	-13.8	22.0*	1.4	8.3	5.0
C#CCCCN([C@@H](CC(C)C)C(=O)OC)S(=O)(=O)c1ccccc1Br	.	-2.6	-4.5	.	.	.	.	.
CC1=C(C(=O)OCC2CCCO2)C(c2coc3ccc(C)cc3c2=O)C2=C(CCCC2=O)N1 (stereo not given)	-16.4	0.2	1.1	8.4	3.0	-1.8	.	.
Cc1cccc(NC(=O)c2cccc3c2-c2ccccc2C3=O)c1C	.	-0.1	3.2	.	.	.	.	.
CC(C)n1nnnc1SCC(=O)NCc1ccc2c(c1)OCO2	-0.6	-0.7	-4.3	i	0.7	0.0	.	.
CCOc1ccc(NC(=S)Nc2ccc3nsnc3c2)cc1	-29.5	-0.3	-5.8	-0.4	31.4*	-2.1	-16.3	-3.6
CCCC1CCC2(CCC(=O)N2CCO)CC1 (stereo not given)	.	0.7	-1.1	.	.	.	.	.
CCOC(=O)/C(C#N)=C1/C=C(C)NC(c2ccccc2O)=N1	20.3	-0.9	-3.4	5.8	22.9*	0.2	13.0	10.1
Cc1sc2nc(SCC(=O)NCc3ccco3)n(Cc3ccccc3)c(=O)c2c1C	-36.2	-0.4	-0.5	-15.5	37.7*	0.3	6.6	8.6
O=C1C[C@@H](c2ccccc2)N=C2N(CC3CC3)C/C(=C/c3ccccc3)N12	.	-0.8	-3.1	.	.	.	.	.
CCN(CC)CCN1C(=O)C(O)=C(C(=O)c2cc3ccccc3o2)C1c1cccnc1 (stereo not given)	-26.7	-0.2	0.8	1.8	28.2*	-0.4	26.7*	28.4*
SMILES	NR2E3 ag-1	DAX1 inh-1	SMARCA2 act	JMJD2C inh	NR2E3 ag-2	DAX1 inh-2	NR2E3 ag confirm	PPARg-NCOR2 ctr
COc1ccc(NC(=S)Nc2ccc3nsnc3c2)cc1	-73.7	-0.5	-5.5	0.7	28.7*	-2.2	-9.4	-8.5
CCCC[C@H](C(=O)N(C)c1ccccc1)[C@@H](O)c1ccc(C(C)=O)cc1	.	-0.3	1.9	.	.	.	.	.
COc1ccc(C=NNC(=O)CCCC(=O)NN=Cc2ccc(OC)c(OC)c2)cc1OC	-8.4	-1.2	1.8	.	.	0.5	.	.
Cc1ccccc1NC(=O)Nc1ccc2c(c1)C(=O)N(C)[C@H]1CC[C@H](CC(=O)NCC3CC3)O[C@@H]1CO2	.	1.2	-0.3	.	.	.	.	.
O=C(O)c1cc(-c2ccco2)nc2ccc(Br)cc12	-22.0	-0.2	-4.8	-13.2	34.1*	-0.7	26.1*	29.5*
CCCCC1=CC2=C(c3ccco3)C(=O)C(C)(OC(=O)c3ccc(OC)cc3)C(=O)C2=CN1Cc1ccc2c(c1)OCO2 (stereo not given)	7.5	.	.	6.5	23.0*	1.7	0.2	5.0
COC(=O)c1cc(S(=O)(=O)N2CCN(c3ccccc3Cl)CC2)cn1C	.	-1.6	-5.7	.	.	.	.	.
O=C(CN1C(=O)COc2ccccc21)N(Cc1cccnc1)Cc1ccccc1F	-35.0	.	.	-11.6	30.7*	0.3	-12.4	-7.8
NS(=O)(=O)c1cc(C(=O)NC2CCSc3ccccc32)ccc1Cl (stereo not given)	-11.9	0.3	-0.4	3.0	20.3*	1.3	7.1	-1.9
O=C(c1ccc(F)cc1)N1CCN2C(=O)c3ccccc3C12c1ccc(Cl)cc1 (stereo not given)	18.9	0.2	-5.1	-1.6	1.0	4.2*	.	.
CC(C)N(C(=O)Nc1ccc2nsnc2c1)C(C)C	.	-0.6	-6.1	3.6	38.2*	.	-12.8	-8.7
COc1ccc(S(=O)(=O)N(C)CC(=O)N2CCC(C)CC2)cc1Cl	-11.2	-0.7	-2.2	7.3	22.2*	-0.1	-8.9	-6.4
CN1CCCN(C(=O)CSc2nnc(-c3cccnc3)n2C2CCCCC2)CC1	.	2.3	0.5	.	.	.	.	.
N#CC1=C(N)SC(N)=C(C#N)C1c1ccoc1	.	.	.	8.1	36.1*	.	23.1*	27.3*
